Tests used:
[1] = system: Human gammaherpesvirus 4; test: (§1) Effective concentration of compound against Epstein Barr virus was determined; format: functional, organism-based
How it was run: (§2)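 Log-phase H1 cells seeded at 2 × 10^5 cells/well, exposed to a range of concentrations at 37 °C for 5 days. EBV DNA was measured by slot blot of freeze-thaw lysates in 10 mM Tris-HCl pH 7.5 with RNase A (50 μg/mL final, 55 °C, 2 h), probed with EBV EcoRI fragment, then reprobed with Alu. The EBV/Alu ratio was compared with untreated cells.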

[2] = Cytotoxicity on human P3HR1 derived H1 cells; format: functional; conditions: read-out: ID50 (the source's name)
How it was run: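 H1 cells seeded at 2 × 10^5 cells/well with various compound concentrations for 3 days, then counted. ID50 is the dose giving a 50% drop in cell number versus the untreated control. Medium was RPMI 1640 with 10% dialyzed FBS, 37 °C, 5% CO2.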

[3] = system: Human gammaherpesvirus 4; test: as §1; format: functional; how it was run: as §2
[4] = Toxicity of compound was determined as decrease in mt-DNAcontent in human P3HR1 derived H1 cells; format: cell-based
How it was run: (§3)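 H1 cells (high-yield EBV producers derived from P3HR1), kept in log growth for 2 days, seeded at 2 × 10^5 cells/well with or without compound at various concentrations, 37 °C for 5 days. Lysed by freeze-thaw, RNase A treated, slot-blotted, then hybridized with a mitochondrial DNA probe after the Alu probe was stripped. mtDNA content compared with untreated cells.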

[5] = Compound was tested for cytotoxicity against mt-DNA; how it was run: as §3
[6] = Selective Index (ID50/EC90)
[7] = Selective Index from ID50 to that of EC90

| EC50 ([1]; human gammaherpesvirus 4) [µM] | SMILES | IC50 ([2]; Homo sapiens, H1) [µM] | EC90 [3] [µM] | Toxicity [4] [µM] | other results |
| --- | --- | --- | --- | --- | --- |
| – | O=c1[nH]c(=O)n(C2COC(CO)O2)cc1I (stereo in doubt) | – | – | – | EC50 [1]: 7.6 µM; IC50 [2]: 18 µM |
| 4 | O=c1[nH]c(=O)n(C2COC(CO)O2)cc1C(F)(F)F (stereo not given) | > 100 | – | – | – |
| > 50 | O=c1ccn([C@H]2CO[C@@H](CO)O2)c(=O)[nH]1 | – | – | – | – |
| 5 | Nc1nc2c(ncn2COC(CO)CO)c(=O)[nH]1 [GANCICLOVIR] | 75 | – | – | – |
| – | O=c1[nH]c(=O)n(C2COC(CO)O2)cc1I (stereo in doubt; 17) [listing 1 of 2 here] | – | 0.16 | > 50 | EC50 [1]: 0.033 µM; IC50 [2]: > 1000 µM |
| 0.6 | O=c1[nH]c(=O)n(C2COC(CO)O2)cc1Cl (stereo not given) | > 100 | 1.37 | > 50 | Selectivity index [7]: > 72 |
| – | O=c1[nH]c(=O)n(C2COC(CO)O2)cc1I (stereo in doubt; 17) [listing 2 of 2 here] | – | – | – | Selectivity index [7]: > 6250 |
| 50 | O=c1[nH]c(=O)n([C@H]2CO[C@@H](CO)O2)cc1F | > 100 | – | > 50 | – |

| SMILES | EC50 ([1]; human gammaherpesvirus 4) [µM] | IC50 ([2]; Homo sapiens, H1) [µM] | EC90 [3] [µM] | Toxicity [4] [µM] | other results |
| --- | --- | --- | --- | --- | --- |
| O=c1[nH]c(=O)n([C@H]2CO[C@@H](CO)O2)cc1Br | 0.19 | > 1000 | 0.48 | – | Toxicity [5]: > 50 µM; Selectivity index [6]: > 2080 |
